{"source": "PubChem BioAssay AID588621", "about": "(Sanford-Burnham Center for Chemical Genomics, 2011)", "note": "Among all 360,000 compounds or so, about 890 (0.25%) were called active. This excerpt belongs to a sample that is enriched for actives. A number with no mark means an inactive call.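 The calls were made as follows: active = inhibition at 20 µM, scaled per plate between control wells, above about 37% (limit read from the data); inactive = the rest.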"}
{"target": "Tyrosine-protein phosphatase non-receptor type 5 (Homo sapiens) (UniProt P54829)", "sequence (P54829 whole entry, looked up)": "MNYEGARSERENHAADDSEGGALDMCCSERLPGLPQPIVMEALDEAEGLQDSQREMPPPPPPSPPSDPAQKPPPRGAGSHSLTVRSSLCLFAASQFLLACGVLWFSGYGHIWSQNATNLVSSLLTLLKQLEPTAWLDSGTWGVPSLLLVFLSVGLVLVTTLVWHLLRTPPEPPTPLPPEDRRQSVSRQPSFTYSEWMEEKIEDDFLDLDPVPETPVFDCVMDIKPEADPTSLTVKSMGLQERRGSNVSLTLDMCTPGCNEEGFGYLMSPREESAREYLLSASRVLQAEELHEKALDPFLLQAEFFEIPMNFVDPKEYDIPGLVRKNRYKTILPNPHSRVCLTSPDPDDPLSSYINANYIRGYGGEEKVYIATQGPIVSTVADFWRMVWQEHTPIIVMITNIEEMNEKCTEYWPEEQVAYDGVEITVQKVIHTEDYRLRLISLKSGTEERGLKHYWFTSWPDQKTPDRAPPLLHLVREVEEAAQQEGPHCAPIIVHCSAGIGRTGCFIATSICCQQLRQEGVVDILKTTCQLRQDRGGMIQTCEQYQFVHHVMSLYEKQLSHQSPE", "experiment": "STEP phosphatase inhibitors, primary screen, biochemical, fluorescence intensity, uHTS (AID 588621);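 also: 0% = DMSO with enzyme and substrate and 100% = substrate only without enzyme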", "settings": "recombinant STEP, OMFP fluorogenic substrate, at 20 µM, active compounds read high", "in_short": "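System: STEP phosphatase, cell-free reaction; Buffer or medium: Bis-Tris pH 6.0 buffer with DTT, detergent; Incubation: 20 min at room temperature, dark; Measured by: fluorescence, 480/540 nm.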"}
{"smiles": "N#Cc1ccccc1-n1c(N)c(C(=O)N2CCCC2)sc1=S", "inhibition": "7.5%"}
{"smiles": "CCn1c(/C=N/NC(=O)c2ccc(OC)cc2)nc2ccccc21", "inhibition": "2.2%"}
{"smiles": "CC1=CC(C)(C)NC(=S)N1c1ccccc1", "inhibition": "-2.2%"}
{"smiles": "Cc1ccccc1NC(=O)C(C)OC(=O)CCC(=O)N(CC(C)C)c1c(N)n(CC(C)C)c(=O)[nH]c1=O", "note": "(stereo not given)", "inhibition": "-1.1%"}
{"smiles": "CC(=NNC(=S)N1CCCCCC1)c1ccccn1", "inhibition": "54.5% (active)"}
{"smiles": "C/C(O)=C\\c1nc(=O)c2c(C)cc(C)nc2n1-c1ccccc1", "inhibition": "1.8%"}
{"smiles": "CC1C(=O)NC(=O)C1c1ccccc1", "note": "(stereo not given)", "inhibition": "-2%"}
{"smiles": "Cc1nc2ccc(NC(=S)N3CCC(C)CC3)cc2nc1C", "inhibition": "2.1%"}
{"smiles": "CCOc1ccc(N(CC(=O)NCC2CCCO2)S(=O)(=O)c2ccc(C)cc2)cc1", "note": "(stereo not given)", "inhibition": "0.9%"}
{"smiles": "Cc1ccc(-n2c(C)nnc2SCC(=O)NC2CC2)cc1", "inhibition": "0.1%"}
{"smiles": "CN(C(=O)CSc1nnc(N)s1)c1c(N)n(Cc2ccccc2)c(=O)[nH]c1=O", "inhibition": "2%"}
{"smiles": "CC1CCN(C(=O)CN(c2ccc(Oc3ccccc3)cc2)S(C)(=O)=O)CC1", "inhibition": "2.5%"}
{"smiles": "C/C(=N\\Nc1ccccc1)c1cccs1", "inhibition": "-1.1%"}
{"smiles": "CCOc1ccc(NC(=S)N2CCCCCC2)cc1", "inhibition": "-2.3%"}
{"smiles": "COc1ccc2oc(=N)c(C(=O)Nc3ccc(Br)cc3)cc2c1", "inhibition": "-1.8%"}
{"smiles": "COC(=O)c1cc2occc2n1Cc1nc(-c2ccccc2C)oc1C", "inhibition": "-0.6%"}
{"smiles": "CC(C)C1CC2=C(C(=O)OC(C)(C)O2)C(c2ccc(F)cc2)O1", "note": "(stereo not given)", "inhibition": "0%"}
{"smiles": "COc1ccc(-c2c(-c3cc(OC)cc(OC)c3)n(C)c3ccc(-c4ccn[nH]4)cc23)cc1", "inhibition": "-1.9%"}
{"smiles": "CN(C)c1ccc(CNC23CN4CN(CN(C4)C2)C3)cc1", "inhibition": "-4.8%"}
{"smiles": "COc1cccc(/C=N/NC(=O)c2[nH]nc3c2CCc2ccccc2-3)c1O", "inhibition": "80% (active)"}
{"smiles": "CCc1nc2c(OCCC3CCCCC3)cccn2c1N(C)C(=O)c1ccco1", "inhibition": "4.5%"}
{"smiles": "Cc1ccc(S(=O)(=O)c2c[nH]c3ccc(C)cc3c2=O)cc1", "inhibition": "-0.1%"}
{"smiles": "COc1cccc(-c2cnc(C(O)c3ccccc3OC)[nH]2)c1", "note": "(stereo not given)", "inhibition": "-2.4%"}
{"smiles": "Nc1cc(=O)c2[nH]cnc2[nH]1", "inhibition": "-4.7%"}
{"smiles": "CNc1cncc(-c2ccc(NS(C)(=O)=O)cc2)n1", "inhibition": "4.2%"}
{"smiles": "Cc1c(CCC(=O)O)c(=O)oc2c(C)c(OCc3ccccc3Cl)ccc12", "inhibition": "98.9% (active)"}
{"smiles": "Cn1c2ccccc2c(=O)c2c(=O)n(Cc3ccco3)c(COc3ccccc3)nc21", "inhibition": "70.7% (active)"}
{"smiles": "O=C(COC(=O)COc1cccc(F)c1)NCC1CCCCC1", "inhibition": "-3.8%"}
{"smiles": "COCCNC(=O)Nc1ccc2nc(-c3ccco3)c(-c3ccco3)nc2c1", "inhibition": "60.1% (active)"}
{"smiles": "Cc1cccc(OCC(=O)NCCNC(=O)c2cccnc2)c1", "inhibition": "0.6%"}
{"smiles": "Cc1ccc(S(=O)(=O)c2c[nH]c3ccc(Cl)cc3c2=O)cc1", "inhibition": "37.4% (active)"}
{"smiles": "Cc1ccccc1C#CC1=CC(=O)CC(C)(C)C1", "inhibition": "0.4%"}
{"smiles": "CCOC(=O)C1CCN(c2c(Nc3cc(C)cc(C)c3)c(=O)c2=O)CC1", "inhibition": "-2.8%"}
{"smiles": "Cc1ccnc(N2CCN(C(=O)CSc3nc4ccccc4nc3N3CCCCC3)CC2)c1", "inhibition": "7.7%"}
{"smiles": "COc1ccc(CCNc2cc(C)nc3c(-c4ccc(Cl)cc4)c(C)nn23)cc1OC", "inhibition": "-0.7%"}
{"smiles": "O=S(=O)(c1ccc(-c2ccno2)s1)N1CCCCC1", "inhibition": "-0.2%"}
{"smiles": "O=C(NCc1ccc(F)cc1)c1cc(C2CCCCN2C(=O)c2ccccn2)on1", "note": "(stereo not given)", "inhibition": "-0.8%"}
{"smiles": "CC(Oc1ccc(Cl)cc1)c1ccnn1S(C)(=O)=O", "note": "(stereo not given)", "inhibition": "-1.9%"}
{"smiles": "CCCCN(C)Cc1c(C)[nH]c2ccc(Cl)cc2c1=O", "inhibition": "-4.1%"}
{"smiles": "COc1ccc2[nH]c(=O)c(-c3noc(-c4ccc(F)cc4)n3)cc2c1", "inhibition": "95.7% (active)"}
{"smiles": "CCOCCCNc1c(CC)c(C)c(C#N)c2nc3ccccc3n12", "inhibition": "-1%"}
{"smiles": "CCc1nc2oc3ccccc3c(=O)c2c(=O)n1Cc1ccc(OC)cc1", "inhibition": "0.4%"}
{"smiles": "CCc1ccc(NC(=O)CS(=O)CC(=O)N2CCN(c3ccccc3F)CC2)cc1", "note": "(stereo not given)", "inhibition": "2.2%"}
{"smiles": "O=C(Nc1cccnc1)c1ccc(Cl)cc1[N+](=O)[O-]", "inhibition": "0.9%"}
{"smiles": "CCc1cccc(NC(=S)N(CCN(C)C)C2CCN(C(C)C)CC2)c1", "inhibition": "4.4%"}
